From ChEMBL document CHEMBL4406880, “Design, synthesis, and bioactivity of dihydropyrimidine derivatives as kinesin spindle protein inhibitors” (Bioorg Med Chem, 2019)

Tests used:
Assay type in all cases: functional
HL-60(TB) [1] = experiment: Growth inhibition of human HL-60(TB) cells incubated for 48 hrs by sulforhodamine B assay; conditions: HL-60, 48 h
Method in brief: (§1)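 NCI-60 five-dose assay, SRB end-point, same culture conditions. Compound is tested at tenfold dilutions of 0.01, 0.1, 1, 10 and 100 µM for 48 h at 37 °C, with DMSO/PBS vehicle controls. Percentage growth at each concentration is taken against untreated cells and a time-zero plate. GI50 is 50% net growth decrease, TGI is total growth inhibition, and LC50 is 50% loss of initial cells.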

HT-29 [2] = experiment: Growth inhibition of human HT-29 cells incubated for 48 hrs by sulforhodamine B assay; conditions: HT-29, 48 h
Method in brief: (§2)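 NCI-60 five-dose SRB assay in RPMI 1640 with 5% FBS, 37 °C, 5% CO2. Compound given at five tenfold dilutions, 0.01–100 µM, for 48 h. Adherent cells fixed with TCA, suspension cells with 16% final TCA. Bound SRB read at 515 nm and growth calculated against time-zero and untreated controls. GI50 taken from dose–response curves as the concentration giving a 50% decrease in net cell growth.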

SF-539 = experiment: Growth inhibition of human SF539 cells assessed as cell viability at 1 uM incubated for 48 hrs by sulforhodamine B assay; conditions: SF-539, 48 h, read-out: Activity
HCC 2998 [3] = experiment: Growth inhibition of human HCC2998 cells assessed as cell viability at 0.001 uM incubated for 48 hrs by sulforhodamine B assay relative to control; conditions: HCC 2998, 48 h, read-out: Activity
HL-60(TB) [4] = experiment: Growth inhibition of human HL-60(TB) cells assessed as cell viability at 100 uM incubated for 48 hrs by sulforhodamine B assay; conditions: HL-60, 48 h, read-out: Activity; method in brief: as §1
M14 [5] = experiment: Growth inhibition of human M14 cells incubated for 48 hrs by sulforhodamine B assay; conditions: M14, 48 h; method in brief: as §2
SK-OV-3 [6] = experiment: Growth inhibition of human SKOV3 cells assessed as cell viability at 1 uM incubated for 48 hrs by sulforhodamine B assay; conditions: SK-OV-3, 48 h, read-out: Activity
SN12C = experiment: Growth inhibition of human SN12C cells assessed as cell viability at 0.1 uM incubated for 48 hrs by sulforhodamine B assay; conditions: read-out: Activity
MOLT-4 = experiment: Growth inhibition of human MOLT4 cells assessed as cell viability at 100 uM incubated for 48 hrs by sulforhodamine B assay; conditions: MOLT-4, 48 h, read-out: Activity
HCC 2998 [7] = experiment: Growth inhibition of human HCC2998 cells assessed as cell viability at 1 uM incubated for 48 hrs by sulforhodamine B assay; conditions: HCC 2998, 48 h, read-out: Activity
A498 = experiment: Growth inhibition of human A498 cells incubated for 48 hrs by sulforhodamine B assay; conditions: A498, 48 h
Method in brief: (§3)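 NCI-60 five-dose mode: five tenfold dilutions (0.01, 0.1, 1, 10, 100 µM) are applied for 48 h to cells in RPMI 1640 with 5% FBS at 37 °C. Endpoint is TCA fixation with sulforhodamine B read at 515 nm. % growth comes from the 0 h and control absorbances. GI50 is the concentration giving a 50% reduction in net cell growth.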

HT-29 [8] = experiment: Growth inhibition of human HT-29 cells assessed as cell viability at 100 uM incubated for 48 hrs by sulforhodamine B assay; conditions: HT-29, 48 h, read-out: Activity
SK-OV-3 [9] = experiment: Growth inhibition of human SKOV3 cells assessed as cell viability at 0.1 uM incubated for 48 hrs by sulforhodamine B assay; conditions: SK-OV-3, 48 h, read-out: Activity
HOP-92 = experiment: Growth inhibition of human HOP92 cells assessed as cell viability at 0.1 uM incubated for 48 hrs by sulforhodamine B assay; conditions: HOP-92, 48 h, read-out: Activity
OVCAR-5 = experiment: Growth inhibition of human OVCAR5 cells incubated for 48 hrs by sulforhodamine B assay; conditions: OVCAR-5, 48 h
Method in brief: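 NCI-60 five-dose SRB assay. Cells were exposed for 48 h to tenfold dilutions of 0.01, 0.1, 1, 10 and 100 µM, in RPMI 1640 with 5% FBS. Plates fixed with TCA at the time of drug addition served as the time-zero reference. GI50 is the concentration giving a 50% reduction in net growth. TGI is total growth inhibition. LC50 is a net 50% loss of the initial cells.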

MDA-MB-231 = experiment: Growth inhibition of human MDA-MB-231 cells assessed as cell viability at 0.001 uM incubated for 48 hrs by sulforhodamine B assay relative to control; conditions: MDA-MB-231, 48 h, read-out: Activity
COLO 205 = experiment: Growth inhibition of human COLO205 cells incubated for 48 hrs by sulforhodamine B assay; conditions: COLO 205, 48 h; method in brief: as §3
M14 [10] = experiment: Growth inhibition of human M14 cells assessed as cell viability at 1 uM incubated for 48 hrs by sulforhodamine B assay; conditions: M14, 48 h, read-out: Activity
HOP-62 = experiment: Growth inhibition of human HOP62 cells assessed as cell viability at 1 uM incubated for 48 hrs by sulforhodamine B assay; conditions: HOP-62, 48 h, read-out: Activity
NCI-H522 = experiment: Growth inhibition of human NCI-H522 cells assessed as cell viability at 0.1 uM incubated for 48 hrs by sulforhodamine B assay; conditions: NCI-H522, 48 h, read-out: Activity
MCF7 = experiment: Growth inhibition of human MCF7 cells assessed as cell viability at 100 uM incubated for 48 hrs by sulforhodamine B assay; conditions: MCF7, 48 h, read-out: Activity
EKVX = experiment: Growth inhibition of human EKVX cells assessed as cell viability at 0.001 uM incubated for 48 hrs by sulforhodamine B assay relative to control; conditions: read-out: Activity
[11] = read-out: LC50 (the source's name)
[12] = read-out: pLC50 (the source's name) (converted)

CC1=C(C(=O)OCc2ccccc2)C(c2ccc3c(c2)OCO3)n2c(nc3ccccc32)N1 (racemic)
GI50 (HL-60(TB) [1]; read-out: GI50): 0.34 µM
CC50 (HL-60(TB) [1]; [11]): > 100 µM
TGI (HL-60(TB) [1]; read-out: TGI): > 100 µM
GI50 (HL-60(TB) [1]; read-out: pGI50 (converted)): 0.339 µM
CC50 (HL-60(TB) [1]; [12]): > 100 µM
TGI (HL-60(TB) [1]; read-out: pTGI): > 100 µM
GI50 (HT-29 [2]; read-out: GI50): 0.34 µM
LC50 (50% net cell kill) (HT-29 [2]; read-out: LC50): > 100 µM
TGI (HT-29 [2]; read-out: TGI): > 100 µM
GI50 (HT-29 [2]; read-out: pGI50 (converted)): 0.347 µM
LC50 (50% net cell kill) (HT-29 [2]; read-out: pLC50 (converted)): > 100 µM
TGI (HT-29 [2]; read-out: pTGI): > 100 µM
viability at 1 µM (SF-539): 13%
viability at 0.001 µM (HCC 2998 [3]): 92%
viability at 100 µM (HL-60(TB) [4]): 9%
GI50 (M14 [5]; read-out: GI50): 0.46 µM
LC50 (50% net cell kill) (M14 [5]; read-out: LC50): > 100 µM
TGI (M14 [5]; read-out: TGI): > 100 µM
GI50 (M14 [5]; read-out: pGI50 (converted)): 0.468 µM
LC50 (50% net cell kill) (M14 [5]; read-out: pLC50 (converted)): > 100 µM
TGI (M14 [5]; read-out: pTGI): > 100 µM
viability at 1 µM (SK-OV-3 [6]): 27%
viability at 0.1 µM (SN12C): 95%
viability at 100 µM (MOLT-4): 33%
viability at 1 µM (HCC 2998 [7]): 59%
GI50 (A498; read-out: GI50): 0.36 µM
CC50 (A498; [11]): > 100 µM
TGI (A498; read-out: TGI): > 100 µM
GI50 (A498; read-out: pGI50 (converted)): 0.363 µM
CC50 (A498; [12]): > 100 µM
TGI (A498; read-out: pTGI): > 100 µM
viability at 100 µM (HT-29 [8]): 5%
viability at 0.1 µM (SK-OV-3 [9]): 97%
viability at 0.1 µM (HOP-92): 70%
GI50 (OVCAR-5; read-out: GI50): > 100 µM
CC50 (OVCAR-5; [11]): > 100 µM
TGI (OVCAR-5; read-out: TGI): > 100 µM
GI50 (OVCAR-5; read-out: pGI50 (converted)): > 100 µM
CC50 (OVCAR-5; [12]): > 100 µM
TGI (OVCAR-5; read-out: pTGI): > 100 µM
viability at 0.001 µM (MDA-MB-231): 97%
GI50 (COLO 205; read-out: GI50): 0.5 µM
LC50 (COLO 205; read-out: LC50): > 100 µM
TGI (COLO 205; read-out: TGI): > 100 µM
GI50 (COLO 205; read-out: pGI50 (converted)): 0.501 µM
LC50 (COLO 205; read-out: pLC50 (converted)): > 100 µM
TGI (COLO 205; read-out: pTGI): > 100 µM
viability at 1 µM (M14 [10]): 30%
viability at 1 µM (HOP-62): 44%
viability at 0.1 µM (NCI-H522): 57%
viability at 100 µM (MCF7): 7%
viability at 0.001 µM (EKVX): 91%
